According to ChEMBL document CHEMBL5661986, “Discovery of the SMYD3 Inhibitor BAY-6035 Using Thermal Shift Assay (TSA)-Based High-Throughput Screening” (SLAS Discov, 2021):
Values after ≈ are worked out from the molar mass of the structure shown. Active and inactive are the calls of the source. The calls are words filed in the database; no cut-off is given here.

Columns and labels:
[1] = molecular target: Platelet-derived growth factor receptor beta (Homo sapiens, UniProt P09619); assay: Inhibition of PDGFR beta (unknown origin)
[2] = molecular target: Histone-lysine N-methyltransferase PRDM9 (Homo sapiens) (UniProt Q9NQV7); assay: Inhibition of PRDM9 (unknown origin)
Sequence of Histone-lysine N-methyltransferase PRDM9 (Homo sapiens) (Q9NQV7 whole entry): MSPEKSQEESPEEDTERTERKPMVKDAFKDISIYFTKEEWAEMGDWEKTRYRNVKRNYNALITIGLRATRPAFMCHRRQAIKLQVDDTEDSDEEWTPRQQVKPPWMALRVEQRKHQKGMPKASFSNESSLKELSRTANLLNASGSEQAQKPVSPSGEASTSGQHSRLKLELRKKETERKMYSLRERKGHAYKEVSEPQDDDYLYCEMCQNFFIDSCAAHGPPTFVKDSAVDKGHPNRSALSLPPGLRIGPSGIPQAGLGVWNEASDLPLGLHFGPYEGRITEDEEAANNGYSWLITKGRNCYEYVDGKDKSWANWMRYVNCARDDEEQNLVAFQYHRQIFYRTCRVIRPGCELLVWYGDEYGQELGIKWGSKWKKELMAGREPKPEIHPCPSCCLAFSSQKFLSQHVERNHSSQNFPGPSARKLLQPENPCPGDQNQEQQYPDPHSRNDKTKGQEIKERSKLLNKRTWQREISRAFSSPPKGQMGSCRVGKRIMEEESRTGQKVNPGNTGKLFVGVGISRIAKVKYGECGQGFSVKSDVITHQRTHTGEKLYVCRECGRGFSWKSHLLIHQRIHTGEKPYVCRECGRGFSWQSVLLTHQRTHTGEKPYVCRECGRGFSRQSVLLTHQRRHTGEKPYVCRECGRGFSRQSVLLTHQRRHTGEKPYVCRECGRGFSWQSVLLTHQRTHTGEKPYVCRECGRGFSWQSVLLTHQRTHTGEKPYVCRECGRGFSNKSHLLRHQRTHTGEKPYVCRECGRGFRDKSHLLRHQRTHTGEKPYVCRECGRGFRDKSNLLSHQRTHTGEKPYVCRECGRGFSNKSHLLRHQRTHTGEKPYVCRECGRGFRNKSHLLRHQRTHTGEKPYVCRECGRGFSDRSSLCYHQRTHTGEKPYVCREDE

[3] = molecular target: METTL3/METTL14 (Homo sapiens) (UniProt Q86U44+Q9HCE5); assay: Inhibition of METTL3/METTL14 (unknown origin); type: protein-complex assay
[4] = molecular target: Vascular endothelial growth factor receptor 3 (Homo sapiens, UniProt P35916); assay: Inhibition of FLT4 (unknown origin)
[5] = test system: MDA-MB-231; assay: Antiproliferative activity against human MDA-MB-231 cells assessed as inhibition of cell viability measured for 3 to 5 days by alamar blue staining based assay; type: functional
[6] = molecular target: Histone-lysine N-methyltransferase NSD3 (Homo sapiens) (UniProt Q9BZ95); assay: Inhibition of NSD3 (unknown origin)
Sequence of Histone-lysine N-methyltransferase NSD3 (Homo sapiens) (Q9BZ95 whole entry): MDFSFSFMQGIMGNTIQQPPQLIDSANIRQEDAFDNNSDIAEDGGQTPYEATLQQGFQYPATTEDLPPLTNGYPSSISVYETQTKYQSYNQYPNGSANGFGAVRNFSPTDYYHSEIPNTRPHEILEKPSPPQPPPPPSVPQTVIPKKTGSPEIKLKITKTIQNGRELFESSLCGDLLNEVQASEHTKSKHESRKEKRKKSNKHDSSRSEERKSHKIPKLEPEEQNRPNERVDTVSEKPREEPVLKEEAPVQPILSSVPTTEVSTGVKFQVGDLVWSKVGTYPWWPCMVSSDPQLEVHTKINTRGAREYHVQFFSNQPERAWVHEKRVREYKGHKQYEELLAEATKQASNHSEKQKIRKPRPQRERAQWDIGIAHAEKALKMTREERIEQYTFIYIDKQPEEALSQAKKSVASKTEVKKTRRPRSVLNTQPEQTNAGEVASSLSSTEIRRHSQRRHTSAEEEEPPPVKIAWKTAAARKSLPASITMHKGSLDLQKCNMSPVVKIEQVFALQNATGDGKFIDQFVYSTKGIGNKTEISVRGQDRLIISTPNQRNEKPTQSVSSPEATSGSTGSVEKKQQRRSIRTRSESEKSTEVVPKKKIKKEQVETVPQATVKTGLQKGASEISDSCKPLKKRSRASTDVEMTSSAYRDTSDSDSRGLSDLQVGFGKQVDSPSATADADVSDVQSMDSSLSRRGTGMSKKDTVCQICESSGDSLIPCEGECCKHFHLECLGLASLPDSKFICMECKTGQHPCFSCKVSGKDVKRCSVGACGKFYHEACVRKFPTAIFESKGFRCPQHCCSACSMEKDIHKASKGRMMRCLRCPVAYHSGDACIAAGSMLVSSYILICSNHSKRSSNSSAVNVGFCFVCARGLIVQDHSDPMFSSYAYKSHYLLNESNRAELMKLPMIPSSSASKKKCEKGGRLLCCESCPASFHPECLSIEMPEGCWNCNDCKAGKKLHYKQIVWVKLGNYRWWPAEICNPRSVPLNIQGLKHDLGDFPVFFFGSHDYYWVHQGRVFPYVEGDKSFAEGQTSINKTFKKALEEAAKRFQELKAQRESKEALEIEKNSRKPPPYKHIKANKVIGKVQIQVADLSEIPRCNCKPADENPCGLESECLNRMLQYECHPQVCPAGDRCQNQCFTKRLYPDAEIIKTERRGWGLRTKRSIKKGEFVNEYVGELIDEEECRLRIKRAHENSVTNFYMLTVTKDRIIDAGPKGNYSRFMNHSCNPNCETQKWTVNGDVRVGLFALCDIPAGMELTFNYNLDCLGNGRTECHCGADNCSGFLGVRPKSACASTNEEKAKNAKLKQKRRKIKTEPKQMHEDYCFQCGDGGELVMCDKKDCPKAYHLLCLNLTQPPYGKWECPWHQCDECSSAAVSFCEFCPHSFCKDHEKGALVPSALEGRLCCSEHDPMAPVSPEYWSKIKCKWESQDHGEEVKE

[7] = test system: KYSE-30; assay: Antiproliferative activity against human KYSE-30 cells assessed as inhibition of cell viability measured for 3 to 5 days by alamar blue staining based assay; type: functional
[8] = molecular target: Interleukin-1 receptor-associated kinase 1 (Homo sapiens, UniProt P51617); assay: Inhibition of IRAK1 (unknown origin) in presence of ATP
[9] = molecular target: Epidermal growth factor receptor (Homo sapiens, UniProt P00533); assay: Inhibition of EGFR (unknown origin) in presence of ATP
Sequence of Epidermal growth factor receptor (P00533 whole entry): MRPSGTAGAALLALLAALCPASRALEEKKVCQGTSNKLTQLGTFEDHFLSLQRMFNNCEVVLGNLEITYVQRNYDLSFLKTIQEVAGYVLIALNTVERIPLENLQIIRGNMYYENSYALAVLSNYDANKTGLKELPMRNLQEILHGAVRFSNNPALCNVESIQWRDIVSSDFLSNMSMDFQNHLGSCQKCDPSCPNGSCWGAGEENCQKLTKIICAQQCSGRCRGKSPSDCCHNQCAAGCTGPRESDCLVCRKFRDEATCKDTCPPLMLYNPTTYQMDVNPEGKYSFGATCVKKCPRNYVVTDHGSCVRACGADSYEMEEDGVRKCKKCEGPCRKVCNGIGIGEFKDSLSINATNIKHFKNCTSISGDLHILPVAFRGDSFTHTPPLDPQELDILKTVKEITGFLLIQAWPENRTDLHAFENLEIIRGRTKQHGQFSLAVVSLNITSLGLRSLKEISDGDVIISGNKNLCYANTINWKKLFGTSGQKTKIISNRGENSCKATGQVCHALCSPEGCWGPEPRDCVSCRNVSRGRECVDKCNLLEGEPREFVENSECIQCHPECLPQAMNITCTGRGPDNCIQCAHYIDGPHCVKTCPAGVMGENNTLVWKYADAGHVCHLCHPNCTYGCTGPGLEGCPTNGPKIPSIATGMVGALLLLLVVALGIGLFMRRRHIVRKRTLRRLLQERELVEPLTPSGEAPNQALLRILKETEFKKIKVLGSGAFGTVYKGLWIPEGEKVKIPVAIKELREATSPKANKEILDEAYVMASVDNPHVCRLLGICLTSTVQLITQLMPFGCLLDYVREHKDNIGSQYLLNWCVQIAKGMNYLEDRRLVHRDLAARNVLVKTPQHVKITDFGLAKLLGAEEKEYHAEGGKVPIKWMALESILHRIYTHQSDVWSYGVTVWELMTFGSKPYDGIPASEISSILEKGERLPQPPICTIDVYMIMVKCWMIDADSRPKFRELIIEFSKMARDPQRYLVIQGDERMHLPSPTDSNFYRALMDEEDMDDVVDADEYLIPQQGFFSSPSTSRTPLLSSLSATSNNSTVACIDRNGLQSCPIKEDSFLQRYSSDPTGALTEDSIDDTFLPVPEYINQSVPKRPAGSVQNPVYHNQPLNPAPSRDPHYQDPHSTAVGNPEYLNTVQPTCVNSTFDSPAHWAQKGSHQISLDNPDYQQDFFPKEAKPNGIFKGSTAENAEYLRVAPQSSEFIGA

[10] = molecular target: Cyclin-dependent kinase 2/cyclin E1 (Homo sapiens, UniProt P24941); assay: Inhibition of CDK2/CyclinE (unknown origin) in presence of ATP; type: protein-complex assay
[11] = molecular target: DNA (cytosine-5)-methyltransferase 1 (Homo sapiens) (UniProt P26358); assay: Inhibition of DNMT1 (unknown origin)
Sequence of DNA (cytosine-5)-methyltransferase 1 (Homo sapiens) (P26358 whole entry): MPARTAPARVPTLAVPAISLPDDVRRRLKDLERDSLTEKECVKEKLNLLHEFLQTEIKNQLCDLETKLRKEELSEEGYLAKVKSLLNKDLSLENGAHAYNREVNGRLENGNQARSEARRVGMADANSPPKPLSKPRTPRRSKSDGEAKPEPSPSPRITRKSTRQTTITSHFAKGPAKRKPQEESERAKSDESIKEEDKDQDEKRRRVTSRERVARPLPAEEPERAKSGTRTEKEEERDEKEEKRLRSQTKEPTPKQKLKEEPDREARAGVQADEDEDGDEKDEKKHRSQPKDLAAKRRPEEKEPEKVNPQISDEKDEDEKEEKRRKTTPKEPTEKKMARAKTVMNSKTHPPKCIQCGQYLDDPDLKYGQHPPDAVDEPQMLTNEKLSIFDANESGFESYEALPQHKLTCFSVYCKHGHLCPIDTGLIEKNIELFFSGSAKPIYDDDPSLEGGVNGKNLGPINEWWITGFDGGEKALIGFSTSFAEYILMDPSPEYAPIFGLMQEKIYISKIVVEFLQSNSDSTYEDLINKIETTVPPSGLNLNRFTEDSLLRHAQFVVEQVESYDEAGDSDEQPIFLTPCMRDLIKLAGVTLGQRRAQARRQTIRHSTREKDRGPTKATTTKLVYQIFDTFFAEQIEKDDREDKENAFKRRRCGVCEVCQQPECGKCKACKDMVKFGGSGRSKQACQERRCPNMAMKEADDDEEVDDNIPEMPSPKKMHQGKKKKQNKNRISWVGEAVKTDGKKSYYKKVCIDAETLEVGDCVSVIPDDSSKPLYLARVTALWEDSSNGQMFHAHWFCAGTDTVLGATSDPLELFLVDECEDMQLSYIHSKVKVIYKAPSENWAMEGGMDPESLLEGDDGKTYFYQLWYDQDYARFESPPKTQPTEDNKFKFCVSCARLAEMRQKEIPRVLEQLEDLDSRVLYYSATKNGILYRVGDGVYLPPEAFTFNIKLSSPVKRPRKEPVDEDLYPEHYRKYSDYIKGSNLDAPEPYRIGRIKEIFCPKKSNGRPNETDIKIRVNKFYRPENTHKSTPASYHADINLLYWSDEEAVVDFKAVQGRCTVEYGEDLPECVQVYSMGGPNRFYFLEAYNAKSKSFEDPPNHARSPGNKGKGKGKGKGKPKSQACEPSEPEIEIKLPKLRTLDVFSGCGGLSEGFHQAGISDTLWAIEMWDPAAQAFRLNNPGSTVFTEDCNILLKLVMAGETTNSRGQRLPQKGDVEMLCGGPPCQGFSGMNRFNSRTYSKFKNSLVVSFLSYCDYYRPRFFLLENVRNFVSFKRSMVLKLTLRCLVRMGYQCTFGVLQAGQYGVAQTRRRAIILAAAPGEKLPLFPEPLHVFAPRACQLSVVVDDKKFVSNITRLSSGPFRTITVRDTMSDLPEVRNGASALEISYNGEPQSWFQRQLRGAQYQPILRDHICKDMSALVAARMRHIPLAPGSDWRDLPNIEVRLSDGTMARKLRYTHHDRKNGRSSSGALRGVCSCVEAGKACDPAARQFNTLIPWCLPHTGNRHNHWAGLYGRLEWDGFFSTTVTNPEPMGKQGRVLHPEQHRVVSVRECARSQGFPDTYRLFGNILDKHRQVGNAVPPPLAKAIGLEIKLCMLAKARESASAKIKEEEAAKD

[12] = test system: Hs746T; assay: Antiproliferative activity against human Hs746T cells assessed as inhibition of cell viability measured for 3 to 5 days by alamar blue staining based assay; type: functional
[13] = molecular target: T1, Histone-lysine N-methyltransferase SMYD3 (Homo sapiens, UniProt Q9H7B4); assay: Binding affinity to recombinant human SMYD3 expressed in Escherichia coli assessed as dissociation constant by isothermal titration calorimetry
T1 sequence (Q9H7B4 whole entry): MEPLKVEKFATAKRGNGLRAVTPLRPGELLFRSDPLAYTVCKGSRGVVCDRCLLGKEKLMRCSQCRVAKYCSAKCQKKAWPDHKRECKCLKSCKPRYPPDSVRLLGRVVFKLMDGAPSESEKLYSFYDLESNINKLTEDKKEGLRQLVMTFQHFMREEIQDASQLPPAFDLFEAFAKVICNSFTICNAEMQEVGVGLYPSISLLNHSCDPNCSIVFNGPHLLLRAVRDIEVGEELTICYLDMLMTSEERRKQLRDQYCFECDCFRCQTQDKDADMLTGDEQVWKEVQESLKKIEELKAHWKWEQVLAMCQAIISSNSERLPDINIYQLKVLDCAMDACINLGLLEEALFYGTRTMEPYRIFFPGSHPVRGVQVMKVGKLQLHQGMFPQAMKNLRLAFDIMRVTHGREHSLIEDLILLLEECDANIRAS
Method in brief: (§1)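 Syringe held compound at 0.3 mM in 20 mM HEPES pH 7.4, 150 mM NaCl, 0.005% Tween 20, 2.5% DMSO; eight 4 µL injections at 180 s intervals into SMYD3.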

[14] = organism: Homo sapiens; assay: Inhibition of GLP (unknown origin)
[15] = test system: PaTu 8988t; assay: Antiproliferative activity against human PaTu 8988t cells assessed as inhibition of cell viability measured for 3 to 5 days by alamar blue staining based assay; type: functional
[16] = test system: Jurkat; assay: Antiproliferative activity against human Jurkat cells assessed as inhibition of cell viability measured for 3 to 5 days by alamar blue staining based assay; type: functional
[17] = molecular target: Protein arginine N-methyltransferase 5 (Homo sapiens) (UniProt O14744); assay: Inhibition of PRMT5 (unknown origin)
[18] = molecular target: Dual specificity mitogen-activated protein kinase kinase 5 (Homo sapiens, UniProt Q13163); assay: Inhibition of MEK5 (unknown origin) by competition binding assay
[19] = molecular target: DNMT3A2/3L complex (Homo sapiens) (UniProt Q9Y6K1+Q9UJW3); assay: Inhibition of DNMT3A/DNMT3L (unknown origin); type: protein-complex assay
[20] = molecular target: Casein kinase I isoform gamma-3 (Homo sapiens, UniProt Q9Y6M4); assay: Inhibition of CSNK1G3 (unknown origin)
[21] = molecular target: Protein arginine N-methyltransferase 8 (Homo sapiens) (UniProt Q9NR22); assay: Inhibition of PRMT8 (unknown origin)
[22] = organism: Homo sapiens; assay: Selectivity ratio of IC50 for recombinant human SMYD3 to the IC50 for inhibition of SMYD3- dependent MAP3K2 methylation
[23] = molecular target: Protein arginine N-methyltransferase 1 (Homo sapiens) (UniProt Q99873); assay: Inhibition of PRMT1 (unknown origin)
[24] = molecular target: Dual specificity tyrosine-phosphorylation-regulated kinase 1A (Homo sapiens, UniProt Q13627); assay: Inhibition of human DYRK1a
[25] = Cytotoxicity against human MCF-10A cells assessed as inhibition of cell viability measured for 3 to 5 days by alamar blue staining based assay; type: toxicity
[26] = molecular target: Serine/threonine-protein kinase TBK1 (Homo sapiens, UniProt Q9UHD2); assay: Inhibition of TBK1 (unknown origin) in presence of ATP by HTRF assay
[27] = molecular target: T2, Histone-lysine N-methyltransferase SMYD3 (Homo sapiens) (UniProt Q9H7B4); assay: Binding affinity to recombinant human SMYD3 expressed in Escherichia coli assessed as change in gibbs binding free energy by isothermal titration calorimetry; method in brief: as §1
T2 sequence (whole entry): T1 sequence (Q9H7B4 whole entry)

[28] = molecular target: Histone-lysine N-methyltransferase, H3 lysine-79 specific (Homo sapiens) (UniProt Q8TEK3); assay: Inhibition of DOT1L (unknown origin)
[29] = molecular target: Mitogen-activated protein kinase 7 (Homo sapiens, UniProt Q13164); assay: Inhibition of GST-tagged ERK5 catalytic domain (unknown origin) in presence of ATP
[30] = molecular target: Histone acetyltransferase p300 (Homo sapiens) (UniProt Q09472); assay: Inhibition of EP300 (unknown origin)
[31] = Kinetic solubility of the compound at pH 6.5; type: physicochemical; conditions: buffer, read-out: Kinetic_solubility
[32] = molecular target: Histone-lysine N-methyltransferase ASH1L (Homo sapiens) (UniProt Q9NR48); assay: Inhibition of ASH1L (unknown origin)
[33] = molecular target: T1, Histone-lysine N-methyltransferase SMYD3; assay: Binding affinity to recombinant human SMYD3 expressed in Escherichia coli at varying 3H SAM substrate concentration of upto 3.5 uM with 10 fold Km concentration by scintillation proximity assay
Method in brief: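 SPA, 10 nM SMYD3 methylating biotinylated MAP3K2 249–273 peptide with 3H-SAM in 20 mM Tris pH 9, 2.5 mM DTT, 0.01% Triton X-100; 40 min, 23 °C, GuHCl quench.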

[34] = molecular target: Histone-lysine N-methyltransferase SETD7 (Homo sapiens) (UniProt Q8WTS6); assay: Inhibition of SETD7 (unknown origin)
[35] = test system: Hs-578T; assay: Antiproliferative activity against human Hs-578T cells assessed as inhibition of cell viability measured for 3 to 5 days by alamar blue staining based assay; type: functional

## C[C@H]1CC(=O)Nc2cc(C(=O)NCCC3CC3)ccc2N1C(=O)N1CC2CC2C1 (stereo not given in full)
[1]
  IC50: > 20 µM
[2]
  inhibition: inactive
[3]
  inhibition: inactive
[4]
  IC50: > 20 µM
[5]
  IC50: > 10 µM
[6]
  inhibition: inactive
[7]
  IC50: > 10 µM
[8]
  IC50: > 20 µM
[9]
  IC50: > 20 µM
[10]
  IC50: > 20 µM
[11]
  inhibition: inactive
[12]
  IC50: > 10 µM
[13]
  Kd: 0.133 µM
[14]
  inhibition: inactive
[15]
  IC50: > 10 µM
[16]
  IC50: > 10 µM
[17]
  inhibition: inactive
[18]
  IC50: > 20 µM
[19]
  inhibition: inactive
[20]
  IC50: > 20 µM
[21]
  inhibition: inactive
[22]
  Ratio IC50: 2
[23]
  inhibition: inactive
[24]
  IC50: > 20 µM
[25]
  IC50: > 10 µM
[26]
  IC50: > 20 µM
[27]
  deltaG: -9.2 kcal/mol
[28]
  inhibition: inactive
[29]
  IC50: > 20 µM
[30]
  inhibition: inactive
[31]
  solubility kinetic: 363 µg/mL (≈ 915 µM)
[32]
  inhibition: inactive
[33]
  IC50: Not Active
[34]
  inhibition: inactive
[35]
  IC50: > 10 µM
